# From PubChem
# APOBEC3G inh – APOBEC3G DNA deaminase inhibitors, primary screen, biochemical, fluorescence, single-stranded DNA substrate, uHTS | inhibition, % at 20 µM | AID 493012, 2011 | recombinant A3G, ssDNA deamination FAM/TAMRA fluorescence | actives 0.28% (n = 330,000);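 active = inhibition of at least 40% at 20 µM, with no more than 30% in the related APOBEC3A deaminase screen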;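 note: plate controls were DMSO wells with A3G for no effect and wells lacking A3G enzyme for full effect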
# A3A deaminase – APOBEC3A ssDNA deaminase inhibitors, primary screen, selectivity assay for APOBEC3G inhibitor project, biochemical, FAM/TAMRA oligo cleavage fluorescence; AID 493011, 2011; DNA dC->dU-editing enzyme APOBEC-3A (Homo sapiens), P31941; actives 0.41% (n = 330,000); inhibition, % at 20 µM; recombinant A3A, FAM/TAMRA ssDNA deamination fluorescence;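 active = at least 40% inhibition at 20 µM here, with at most 30% in a related deaminase screen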;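 note: plate controls were A3A with DMSO for no effect and wells lacking A3A enzyme for full effect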
# FN deposit inh – inhibitors of fibronectin matrix deposition, primary screen, AH1F cells, Alexa488-fibronectin fluorescence, plate reader; actives 0.086% (n = 350,000); inhibition, % at 12.6 µM; AH1F fibroblasts, overnight;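 active = mean inhibition across replicates of 30% or more, regardless of how many single replicates reach that level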;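 note: positive control wells lacked labelled fibronectin entirely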
#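 Material – AH1F fibroblast monolayer, labelled fibronectin deposition · Reagent – labelled fibronectin 24 nM · Timing – 1 h adhesion, overnight exposure · Measured by – fluorescence at 485 nm excitation, 525 nm emission · Read-out – inhibition of fibronectin deposition signal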
# ABHD5 PLIN5 PPI – ABHD5-PLIN5 interaction inhibitors, primary screen, cell lysate, split luciferase complementation, luminescence | Perilipin-5 (Homo sapiens) + 1-acylglycerol-3-phosphate O-acyltransferase ABHD5 (Homo … | Split G. princeps luciferase complementation, 4 h | inhibition, % at 4 µM | actives 0.78% (n = 360,000) | AID 602281, 2012;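 active = inhibition above the mean inhibition across every tested compound plus 3 SD, cut at about 22% in these data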;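 note: 0% = DMSO only wells and the 100% control is not disclosed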
# Target sequence (Q00G26 whole entry, looked up): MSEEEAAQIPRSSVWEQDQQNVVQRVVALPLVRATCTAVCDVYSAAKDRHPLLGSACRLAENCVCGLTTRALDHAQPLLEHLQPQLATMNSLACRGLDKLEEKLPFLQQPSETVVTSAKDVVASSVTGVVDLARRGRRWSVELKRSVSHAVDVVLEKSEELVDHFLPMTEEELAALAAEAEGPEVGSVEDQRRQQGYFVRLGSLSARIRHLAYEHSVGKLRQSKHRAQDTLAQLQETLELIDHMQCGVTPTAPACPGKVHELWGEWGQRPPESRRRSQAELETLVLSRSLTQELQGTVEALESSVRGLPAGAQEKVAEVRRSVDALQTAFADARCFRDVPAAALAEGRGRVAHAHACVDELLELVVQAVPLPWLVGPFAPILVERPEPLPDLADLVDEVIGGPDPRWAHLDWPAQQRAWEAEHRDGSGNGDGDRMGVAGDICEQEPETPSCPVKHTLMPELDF
# Target sequence (Q8WTS1 whole entry, looked up): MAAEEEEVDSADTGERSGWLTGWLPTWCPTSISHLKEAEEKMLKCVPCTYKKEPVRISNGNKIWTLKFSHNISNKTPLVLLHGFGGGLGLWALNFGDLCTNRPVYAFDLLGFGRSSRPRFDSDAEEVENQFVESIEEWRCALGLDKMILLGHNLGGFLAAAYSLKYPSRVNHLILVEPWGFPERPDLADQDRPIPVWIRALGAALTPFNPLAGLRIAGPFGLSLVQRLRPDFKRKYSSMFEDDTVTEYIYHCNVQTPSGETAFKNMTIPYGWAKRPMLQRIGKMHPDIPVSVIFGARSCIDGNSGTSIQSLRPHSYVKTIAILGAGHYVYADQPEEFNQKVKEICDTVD
# The depositor's hits bear a star; nt = no result given; + = active, no number; ! = a repeat was not active. Only some compounds are listed: those with a hit (about 1.2% of all), similar ones and a draw of the others.
SMILES,APOBEC3G inh,A3A deaminase,FN deposit inh,ABHD5 PLIN5 PPI
CC(=O)c1cc(NC(=O)c2ccccc2)c(=O)oc1C,-7.4,-3.9,5.2,8.9
Cn1ncc(Br)c1C(=O)N/N=C/c1cccc(OC2CSC2)c1,-2.1,-0.3,1.2,-5.3
CC(=O)Nc1ccc2sn(-c3ccccc3)c(=O)c2c1,nt,nt,nt,84.8*
O=C(/C=C/c1cccc([N+](=O)[O-])c1)n1cnc2ccccc21,-4.9,-0.3,-2.6,23.1*
Cn1cnc(S(=O)(=O)N2CCN(c3ccccc3)CC2)c1,-3.8,-3.9,32.7*,-8.4
Cc1nc(SCC(=O)c2ccccc2)c(C#N)c(-c2ccco2)c1C(=O)NCc1ccco1,2.3,9.7,nt,37.5*
COc1ccccc1NC(=O)c1nc(S(=O)(=O)Cc2ccccc2)ncc1Cl,-7.5,-2.9,42.1*,12.3
O=C1C(=Cc2ccncc2)CCCc2ccccc21,nt,nt,nt,17.8
CN1CCC(=NNC(=O)CN(c2ccccc2)S(=O)(=O)c2ccccc2)CC1,-6.0,-1.7,nt,-2.2
COc1cccc(CNC(=O)C[C@H]2C=C[C@H](NC(=O)C3CCOCC3)[C@H](CO)O2)c1,nt,nt,8.1,nt
O=C(c1ccccc1F)N1CC[C@@H]2[C@H](CO)Nc3ccc(-c4ccc(F)cc4)cc3[C@@H]21,nt,nt,-3.2,nt
O=C(N/N=C/C=C/c1ccco1)c1ccncc1,11.2,16.2,-10.3,21.0
O=c1c2cc(N3CCOCC3)ccc2[nH]c(=S)n1Cc1ccc(Cl)cc1,-3.3,6.5,41.1*,-6.4
CC(C)C[C@H]1CNC(=S)N1C[C@H]1CCCN1C[C@H](Cc1ccc(O)cc1)N1C[C@H](CC(C)C)N(CCc2ccccc2)C1=S,nt,nt,-9.1,22.8*
O=[N+]([O-])c1ccc(Sc2cccc[n+]2[O-])c2nonc12,nt,nt,50.9*,85.6*
COc1ccccc1Cc1c(-c2ccco2)nc2cc(C)c(Br)c(C)n12,nt,nt,0.5,58.4*
CC1(C)Cc2cccc(OCC(=O)N3CCN(c4ccccc4F)CC3)c2O1,-2.6,-2.7,-1.8,-5.5
O=[N+]([O-])c1ccc(Nc2ccccc2)c2nonc12,-1.1,4.8,1.6,11.8
S=C(NCC1CCCO1)Nc1ccc(Cl)cc1Cl (configuration not stated),-5.2,-4.0,30.1*,0.6
CCCc1nc(C)cc(N2CCN(c3ccccc3)CC2)n1,-1.6,1.8,6.4,-1.4
CC(=O)c1cccc(CN2CCCC(C(=O)Nc3ccc(-c4ccco4)cc3)C2)c1 (configuration not stated),-6.1,-4.7,-14.5,29.6*
CCCn1c(SCC(=O)N2c3ccccc3Sc3ccccc32)nc2c1c(=O)n(C)c(=O)n2C,-3.9,-4.0,+,-4.7
O=C(CC1CC1)N1CC(=O)N2[C@H](CO)[C@@H](c3ccc(/C=C/c4ccccc4)cc3)[C@H]2C1,nt,nt,9.6,nt
CC(C)(C)c1cc(Cl)c(O)c(NC(=S)NC(=O)c2cccnc2)c1,-5.1,-5.5,30.3*,-0.4
CCOc1ccccc1NC(=O)c1nc(S(=O)(=O)Cc2ccccc2)ncc1Cl,-4.2,-2.5,3.0,-1.5
O=C(/C=C/c1cccc([N+](=O)[O-])c1)c1ccc2c(c1)OCCO2,-3.5,6.2,-0.2,22.8*
